Data published in ChEMBL document CHEMBL1132699, “Synthesis and biological evaluation of 2',3'-didehydro-2',3'- dideoxy-5-fluorocytidine (D4FC) analogues: discovery of carbocyclic nucleoside triphosphates with potent inhibitory activity against HIV-1 reverse transcriptase” (J Med Chem, 1999).
pEC50, pIC50: −log10 of the molar value.

System: MCF7
Experiment: Tested in vitro for anticancer activity against MCF-7 cells
Format: functional, cell-based
Details: Homo sapiens

| SMILES | pIC50 |
| --- | --- |
| CC(=O)Nc1nc(=O)n([C@H]2C=C[C@@H](CO)O2)cc1F | 4.20 |
| C[C@@H]1C[C@@H]([C@H](O)CC2CC(=O)NC(=O)C2)C(=O)[C@@H](C)C1 [CYCLOHEXIMIDE] | 5.82 |
| Nc1nc(=O)n([C@H]2C=C[C@@H](CO)O2)cc1Br | < 4.00 |
| Cc1cn([C@H]2C[C@H](N=[N+]=[N-])[C@@H](CO)O2)c(=O)[nH]c1=O [ZIDOVUDINE] | < 5.00 |

System: Vero
Experiment: Tested in vitro for cytotoxicity against Vero cells
Format: functional, cell-based
Details: Chlorocebus sabaeus

| SMILES | pIC50 |
| --- | --- |
| CC(=O)OC[C@@H]1C=C[C@H](n2cc(F)c(N)nc2=O)O1 | < 4.00 |
| Nc1nc(=O)n(C2C=CC(CO)C2)cc1F (stereo not given) | < 4.00 |
| CC(=O)Nc1nc(=O)n([C@H]2C=C[C@@H](CO)O2)cc1F | 3.99 |
| Nc1ccn(C2C=CC(CO)C2)c(=O)n1 (stereo not given) | < 4.00 |
| C[C@@H]1C[C@@H]([C@H](O)CC2CC(=O)NC(=O)C2)C(=O)[C@@H](C)C1 [CYCLOHEXIMIDE] | 5.92 |
| Nc1nc(=O)n([C@H]2C=C[C@@H](CO)O2)cc1Br | < 4.00 |

System: SK-MEL-28
Experiment: The compound was tested in vitro for anticancer activity against SK-MEL-28 cells
Format: functional, cell-based
Details: Homo sapiens
Method in brief: (§1)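 Growth inhibition in human or rat tumour cell lines. Cells cultured with drug in 96-well plates for 5 days (LNCaP, SK-MES-1), 4 days (CEM, MCF-7, SK-MEL-28, HepG2, 9L) or 3 days (PC-3). Solvent-exposed untreated cells served as negative control. Viable, actively metabolizing cells were read by MTT assay. DMSO stocks (40 mM) were diluted in growth medium. IC50 in μM.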

| SMILES | pIC50 |
| --- | --- |
| Cc1cn([C@H]2C[C@H](N=[N+]=[N-])[C@@H](CO)O2)c(=O)[nH]c1=O [ZIDOVUDINE] | < 5.00 |

Target: Human immunodeficiency virus type 1 reverse transcriptase (Human immunodeficiency virus 1) (UniProt Q72547)
Experiment: (§2) The compound was tested for inhibitory activity against Recombinant HIV-1 reverse transcriptase
Details: not given
Method in brief: (§3)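 Extension assay with HIV-1 p66/51 heterodimer RT (1 unit) and r(I)n·(dC)12-18 template-primer (0.05 units/mL). Buffer: Tris-HCl pH 8.0, KCl, MgCl2, DTT, 100 μg/mL BSA, 1 μM [3H]dCTP. Incubated 1 h at 37 °C, stopped with cold 10% TCA/0.05% sodium pyrophosphate for 30 min at 4 °C. Precipitate filter-harvested and counted by beta counting. 3TC-TP served as positive control.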

| SMILES | IC90 |
| --- | --- |
| Nc1nc(=O)n([C@H]2C=C[C@@H](COP(=O)(O)OP(=O)(O)OP(=O)(O)O)C2)cc1F (racemic) | 2.2 µM |
| Nc1nc(=O)n(C2C=CC(COP(=O)(O)OP(=O)(O)OP(=O)(O)O)C2)cc1F (racemic) | 4 µM |
| Nc1ccc([C@@H]2CS[C@H](OP(=O)(O)OP(=O)(O)OP(=O)(O)O)O2)c(O)n1 | 29.8 µM |
| Nc1ccn(C2C=CC(COP(=O)(O)OP(=O)(O)OP(=O)(O)O)C2)c(=O)n1 (racemic) | 3.4 µM |

System: HepG2
Experiment: Tested in vitro for anticancer activity against HepG2 cells
Format: functional, cell-based
Details: Homo sapiens

| SMILES | pIC50 |
| --- | --- |
| CC(=O)OC[C@@H]1C=C[C@H](n2cc(F)c(N)nc2=O)O1 | < 4.00 |
| CC(=O)Nc1nc(=O)n([C@H]2C=C[C@@H](CO)O2)cc1F | < 4.00 |
| C[C@@H]1C[C@@H]([C@H](O)CC2CC(=O)NC(=O)C2)C(=O)[C@@H](C)C1 [CYCLOHEXIMIDE] | 5.60 |
| Nc1nc(=O)n([C@H]2C=C[C@@H](CO)O2)cc1Br | < 4.00 |

System: SK-MES-1
Experiment: Tested in vitro for anticancer activity against SK-MES-1 cells
Format: functional, cell-based
Details: Homo sapiens

| SMILES | pIC50 |
| --- | --- |
| CC(=O)OC[C@@H]1C=C[C@H](n2cc(F)c(N)nc2=O)O1 | < 4.00 |
| CC(=O)Nc1nc(=O)n([C@H]2C=C[C@@H](CO)O2)cc1F | 4.07 |
| C[C@@H]1C[C@@H]([C@H](O)CC2CC(=O)NC(=O)C2)C(=O)[C@@H](C)C1 [CYCLOHEXIMIDE] | 5.57 |
| Nc1nc(=O)n([C@H]2C=C[C@@H](CO)O2)cc1Br | < 4.00 |
| Cc1cn([C@H]2C[C@H](N=[N+]=[N-])[C@@H](CO)O2)c(=O)[nH]c1=O [ZIDOVUDINE] | < 4.00 |

System: SK-MEL-28
Experiment: Tested in vitro for anticancer activity against SK-MEL-28 cells
Format: functional, cell-based
Details: Homo sapiens

| SMILES | pIC50 |
| --- | --- |
| CC(=O)OC[C@@H]1C=C[C@H](n2cc(F)c(N)nc2=O)O1 | < 4.00 |
| CC(=O)Nc1nc(=O)n([C@H]2C=C[C@@H](CO)O2)cc1F | 3.97 |
| C[C@@H]1C[C@@H]([C@H](O)CC2CC(=O)NC(=O)C2)C(=O)[C@@H](C)C1 [CYCLOHEXIMIDE] | 6.00 |
| Nc1nc(=O)n([C@H]2C=C[C@@H](CO)O2)cc1Br | < 4.00 |

System: LNCaP
Experiment: Tested in vitro for anticancer activity against LNCaP cells
Format: functional, cell-based
Details: Homo sapiens

| SMILES | pIC50 |
| --- | --- |
| CC(=O)Nc1nc(=O)n([C@H]2C=C[C@@H](CO)O2)cc1F | < 4.00 |
| C[C@@H]1C[C@@H]([C@H](O)CC2CC(=O)NC(=O)C2)C(=O)[C@@H](C)C1 [CYCLOHEXIMIDE] | 5.92 |
| Nc1nc(=O)n([C@H]2C=C[C@@H](CO)O2)cc1Br | < 4.00 |

System: 9L
Experiment: Tested in vitro for anticancer activity against 9L cells
Format: functional, cell-based
Details: Rattus norvegicus
Method in brief: as §1

| SMILES | pIC50 |
| --- | --- |
| C[C@@H]1C[C@@H]([C@H](O)CC2CC(=O)NC(=O)C2)C(=O)[C@@H](C)C1 [CYCLOHEXIMIDE] | 6.70 |

Target: Human immunodeficiency virus type 1 reverse transcriptase (Human immunodeficiency virus 1, UniProt Q72547)
Experiment: as §2
Details: not given
Method in brief: as §3

| SMILES | pIC50 |
| --- | --- |
| Nc1nc(=O)n([C@H]2C=C[C@@H](COP(=O)(O)OP(=O)(O)OP(=O)(O)O)C2)cc1F (racemic) | 6.57 |
| Nc1nc(=O)n(C2C=CC(COP(=O)(O)OP(=O)(O)OP(=O)(O)O)C2)cc1F (racemic) | 6.40 |
| Nc1ccc([C@@H]2CS[C@H](OP(=O)(O)OP(=O)(O)OP(=O)(O)O)O2)c(=O)[nH]1 | 5.44 |
| Nc1ccn(C2C=CC(COP(=O)(O)OP(=O)(O)OP(=O)(O)O)C2)c(=O)n1 (racemic) | 6.42 |

System: CCRF-CEM
Experiment: Tested in vitro for anticancer activity against CEM cells
Format: functional, cell-based
Details: Homo sapiens

| SMILES | pIC50 |
| --- | --- |
| CC(=O)OC[C@@H]1C=C[C@H](n2cc(F)c(N)nc2=O)O1 | < 4.00 |
| Nc1nc(=O)n(C2C=CC(CO)C2)cc1F (stereo not given) | < 4.00 |
| CC(=O)Nc1nc(=O)n([C@H]2C=C[C@@H](CO)O2)cc1F | 4.83 |
| Nc1ccn(C2C=CC(CO)C2)c(=O)n1 (stereo not given) | < 4.00 |
| C[C@@H]1C[C@@H]([C@H](O)CC2CC(=O)NC(=O)C2)C(=O)[C@@H](C)C1 [CYCLOHEXIMIDE] | 6.92 |
| Nc1nc(=O)n([C@H]2C=C[C@@H](CO)O2)cc1Br | 4.37 |

System: PC-3
Experiment: Tested in vitro for anticancer activity against PC-3 cells
Format: functional, cell-based
Details: Homo sapiens

| SMILES | pIC50 |
| --- | --- |
| CC(=O)OC[C@@H]1C=C[C@H](n2cc(F)c(N)nc2=O)O1 | < 4.00 |
| CC(=O)Nc1nc(=O)n([C@H]2C=C[C@@H](CO)O2)cc1F | < 4.00 |
| C[C@@H]1C[C@@H]([C@H](O)CC2CC(=O)NC(=O)C2)C(=O)[C@@H](C)C1 [CYCLOHEXIMIDE] | 5.46 |
| Nc1nc(=O)n([C@H]2C=C[C@@H](CO)O2)cc1Br | < 4.00 |

System: Human immunodeficiency virus 1
Experiment: (§4) Tested in vitro for anti HIV-1 activity against PBM cells
Format: functional
Details: Human immunodeficiency virus 1, PBMC

| SMILES | EC90 |
| --- | --- |
| CC(=O)OC[C@@H]1C=C[C@H](n2cc(F)c(N)nc2=O)O1 | 0.4 µM |
| Nc1nc(=O)n(C2C=CC(CO)C2)cc1F (stereo not given) | 71 µM |
| CC(=O)Nc1nc(=O)n([C@H]2C=C[C@@H](CO)O2)cc1F | 6 µM |
| Nc1ccn(C2C=CC(CO)C2)c(=O)n1 (stereo not given) | 59.9 µM |
| Nc1nc(=O)n([C@H]2C=C[C@@H](CO)O2)cc1Br | > 10 µM |
| Cc1cn([C@H]2C[C@H](N=[N+]=[N-])[C@@H](CO)O2)c(=O)[nH]c1=O [ZIDOVUDINE] | 0.02 µM |

System: not listed separately
Experiment: Tested in vitro for cytotoxicity against PBM cells
Format: functional, cell-based
Details: Homo sapiens, PBMC

| SMILES | pIC50 |
| --- | --- |
| CC(=O)OC[C@@H]1C=C[C@H](n2cc(F)c(N)nc2=O)O1 | < 4.00 |
| Nc1nc(=O)n(C2C=CC(CO)C2)cc1F (stereo not given) | < 4.00 |
| CC(=O)Nc1nc(=O)n([C@H]2C=C[C@@H](CO)O2)cc1F | < 4.00 |
| Nc1ccn(C2C=CC(CO)C2)c(=O)n1 (stereo not given) | < 4.00 |
| C[C@@H]1C[C@@H]([C@H](O)CC2CC(=O)NC(=O)C2)C(=O)[C@@H](C)C1 [CYCLOHEXIMIDE] | 5.68 |
| Nc1nc(=O)n([C@H]2C=C[C@@H](CO)O2)cc1Br | 4.04 |
| Cc1cn([C@H]2C[C@H](N=[N+]=[N-])[C@@H](CO)O2)c(=O)[nH]c1=O [ZIDOVUDINE] | < 4.00 |

System: Human immunodeficiency virus 1
Experiment: as §4
Format: functional, organism-based
Details: Human immunodeficiency virus 1, PBMC

| SMILES | pEC50 |
| --- | --- |
| CC(=O)OC[C@@H]1C=C[C@H](n2cc(F)c(N)nc2=O)O1 | 6.89 |
| Nc1nc(=O)n(C2C=CC(CO)C2)cc1F (stereo not given) | 5.09 |
| CC(=O)Nc1nc(=O)n([C@H]2C=C[C@@H](CO)O2)cc1F | 6.00 |
| Nc1ccn(C2C=CC(CO)C2)c(=O)n1 (stereo not given) | 5.05 |
| Nc1nc(=O)n([C@H]2C=C[C@@H](CO)O2)cc1Br | < 5.00 |
| Cc1cn([C@H]2C[C@H](N=[N+]=[N-])[C@@H](CO)O2)c(=O)[nH]c1=O [ZIDOVUDINE] | 8.70 |
